In assay [1] the test system is Pseudomonas aeruginosa. The assay is described as follows: Antimicrobial activity against Pseudomonas aeruginosa harboring pBBR-algU complemented gene by Etest method.
The subject of assay [2] is Pseudomonas aeruginosa. The assay is described as follows: Antimicrobial activity against Pseudomonas aeruginosa harboring mucD mutant gene by Etest method.
In assay [3] the test system is Pseudomonas aeruginosa. The assay is described as follows: Antimicrobial activity against Pseudomonas aeruginosa harboring pBBR1MCS-3 expressing mucD mutant gene by Etest method.
Assay [4] relates to Pseudomonas aeruginosa. The assay is described as follows: Antimicrobial activity against Pseudomonas aeruginosa harboring pBBR-mucD complemented gene by Etest method.
For assay [5], the system named is Pseudomonas aeruginosa PA14. The assay is described as follows: Activity of wild type Pseudomonas aeruginosa PA14 Beta-lactamase assessed as nitrocefin hydrolysis per mg of protein by spectrophotometry. In a few lines:
(§1)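 Cells grown to OD600 1.0, pelleted and resuspended in 0.1 M KH2PO4-Na2HPO4 pH 7.0. Crude extract made by two freeze-thaw cycles plus sonication on ice. β-Lactamase read as absorbance change at 485 nm with 50 µM nitrocefin in the same pH 7.0 phosphate buffer. Extract protein measured by BCA against a bovine serum albumin standard.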

Assay [6] deals with Pseudomonas aeruginosa PAO1. The assay is described as follows: Activity of wild type Pseudomonas aeruginosa PAO1 Beta-lactamase assessed as nitrocefin hydrolysis per mg of protein by spectrophotometry. Put shortly: as §1
For assay [7], the system named is Pseudomonas aeruginosa PA14. The assay is described as follows: Activity of Beta-lactamase in Pseudomonas aeruginosa PA14 PA3047 harboring dacB mutant gene assessed as nitrocefin hydrolysis per mg of protein by spectrophotometry. Put shortly: as §1
In assay [8] the test system is Pseudomonas aeruginosa PA14. The assay is described as follows: Activity of Beta-lactamase in Pseudomonas aeruginosa PA14 PA4020 harboring mpl mutant gene assessed as nitrocefin hydrolysis per mg of protein by spectrophotometry. In a few lines:
as §1

The test system of assay [9] is Pseudomonas aeruginosa PA14. The assay is described as follows: Activity of Beta-lactamase in Pseudomonas aeruginosa PA14 PA4020 harboring complemented mpl mutant gene assessed as nitrocefin hydrolysis per mg of protein by spectrophotometry. Put shortly:
as §1

The test system of assay [10] is Pseudomonas aeruginosa PA14. The assay is described as follows: Activity of Beta-lactamase in Pseudomonas aeruginosa PA14 PA4109 harboring ampR mutant gene assessed as nitrocefin hydrolysis per mg of protein by spectrophotometry. In a few lines:
as §1

The test system of assay [11] is Pseudomonas aeruginosa. The assay is described as follows: Antimicrobial activity against Pseudomonas aeruginosa PA14 PA5001 harboring mutation in putative glycosyl-transferase by broth microdilution method relative to wild type.

In brackets after ≈: the same amount, converted by molar mass.

The term MIC denotes the lowest concentration that inhibits growth of the organism. A lower MIC goes with a more susceptible organism. Consider `C[C@@H](O)[C@H]1C(=O)N2C(C(=O)O)=C(SCCNC=N)C[C@H]12` [IMIPENEM ANHYDROUS], for which the MIC against Pseudomonas aeruginosa [1] came out at 0.5 µg/mL (≈ 1.67 µM); against Pseudomonas aeruginosa [2], 0.25 µg/mL (≈ 0.835 µM); in the assay on Pseudomonas aeruginosa [3], 0.25 µg/mL (≈ 0.835 µM); against Pseudomonas aeruginosa [4] it was 0.5 µg/mL (≈ 1.67 µM).
For the compound `CC(C)(O/N=C(\C(=O)N[C@@H]1C(=O)N2C(C(=O)[O-])=C(C[n+]3ccccc3)CS[C@H]12)c1csc(N)n1)C(=O)O` [CEFTAZIDIME], the Activity in [5] stood at 4.9 nmol/min; in assay [6], 6.9 nmol/min; in assay [7], 110 nmol/min; in [8] it was 96 nmol/min; in assay [9] it was 7.3 nmol/min; in assay [10], 257 nmol/min. The “fold change (FC)” value with Pseudomonas aeruginosa [11] stood at 3.

The record behind these values is ChEMBL document CHEMBL1687778, “Genetic determinants involved in the susceptibility of Pseudomonas aeruginosa to beta-lactam antibiotics” (2010).
